ChEMBL document CHEMBL1795332, “Renin inhibitors for the treatment of hypertension: design and optimization of a novel series of pyridone-substituted piperidines” (Bioorg Med Chem Lett, 2011)
One block for each molecule: values may come before it.

Experiments:
CYP3A4 [1] = biological target: T1, CYP3A4 (Homo sapiens, UniProt P08684); test: Time dependent inhibition of CYP3A4 assessed as conversion of testosterone to 6-beta-hydroxytestosterone at 10 uM relative to control; assay type: ADME; details: probe testosterone
How it was run: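 Rate of CYP3A4 conversion of testosterone (250 μM) to 6-β-hydroxytestosterone measured before and after a 30 min incubation with compound at 10 μM (in DMSO). Difference expressed as % loss.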

Canis familiaris [2] = test: Cardiotoxicity in anesthetized, vagotomized and ventilated Mongrel dog assessed as prolongation of QTc intervals at 10 mg/kg, iv after 1.5 hrs relative to baseline; assay type: toxicity, organism-based, Canis lupus familiaris; design: dose 10 mg/kg, route intravenous; details: in vivo
How it was run: (§1)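 Anesthetized, vagotomized, ventilated mongrel dogs received an iv infusion of 10 mpk over 1.5 h. QTc, PR and QRS intervals were recorded as percentage change from baseline, and plasma concentration (µM) was measured.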

[3] = Plasma concentration in cardiac electrophysiology rat model at 10 mg/kg, iv after 0.5 hrs; assay type: ADME, organism-based; design: dose 10 mg/kg, route intravenous
How it was run: (§2)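 Rat electrophysiology model dosed at 10 mpk over 0.5 h. PR and QRS prolongation expressed as percentage change from baseline; plasma concentration (µM) recorded.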

[4] = Plasma concentration in anesthetized, vagotomized and ventilated Mongrel dog at 10 mg/kg, iv after 1.5 hrs; assay type: ADME, organism-based, Canis lupus familiaris; design: dose 10 mg/kg, route intravenous; how it was run: as §1
Rattus norvegicus [5] = test: Cardiotoxicity in cardiac electrophysiology rat model assessed as prolongation of QRS intervals at 10 mg/kg, iv after 0.5 hrs relative to baseline; assay type: toxicity, organism-based, Heart; design: dose 10 mg/kg, route intravenous; details: in vivo; how it was run: as §2
Renin [6] = biological target: T2, Renin (Homo sapiens, UniProt P00797); test: Inhibition of human recombinant renin using Q-FRET substrate after 3 hrs by fluorescence assay
T2 sequence (P00797 whole entry): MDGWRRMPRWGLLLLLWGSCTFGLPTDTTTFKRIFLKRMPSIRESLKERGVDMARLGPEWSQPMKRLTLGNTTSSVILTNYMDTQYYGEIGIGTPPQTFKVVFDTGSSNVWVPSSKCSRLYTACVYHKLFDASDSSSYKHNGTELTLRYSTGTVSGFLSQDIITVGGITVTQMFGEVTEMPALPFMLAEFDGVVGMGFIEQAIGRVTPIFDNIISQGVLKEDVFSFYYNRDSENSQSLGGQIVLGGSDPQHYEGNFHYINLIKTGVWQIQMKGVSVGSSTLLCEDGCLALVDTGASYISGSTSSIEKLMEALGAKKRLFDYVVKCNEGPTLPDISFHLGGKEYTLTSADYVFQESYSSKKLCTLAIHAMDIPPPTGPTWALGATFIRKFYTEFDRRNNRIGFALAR

CYP3A4 [7] = biological target: T1, CYP3A4; test: Reversible inhibition of CYP3A4 assessed as conversion of testosterone to 6-beta-hydroxytestosterone at 10 uM relative to control; assay type: ADME; details: probe testosterone
Rattus norvegicus [8] = test: Cardiotoxicity in cardiac electrophysiology rat model assessed as prolongation of PR intervals at 10 mg/kg, iv after 0.5 hrs relative to baseline; assay type: toxicity, organism-based, Heart; design: dose 10 mg/kg, route intravenous; details: in vivo; how it was run: as §2
Renin [9] = biological target: T2, Renin; test: Inhibition of renin in human plasma using Q-FRET substrate pretreated for 10 mins before substrate addition measured after 1 hr
[10] = biological target: Voltage-gated inwardly rectifying potassium channel KCNH2 (Homo sapiens, UniProt Q12809); test: Inhibition of human ERG
Canis familiaris [11] = test: Cardiotoxicity in anesthetized, vagotomized and ventilated Mongrel dog assessed as prolongation of PR intervals at 10 mg/kg, iv after 1.5 hrs relative to baseline; assay type: toxicity, organism-based, Canis lupus familiaris; design: dose 10 mg/kg, route intravenous; details: in vivo; how it was run: as §1
[12] = Oral bioavailability in Sprague-Dawley rat at 20 mg/kg; assay type: ADME, organism-based; details: in vivo
Canis familiaris [13] = test: Cardiotoxicity in anesthetized, vagotomized and ventilated Mongrel dog assessed as prolongation of QRS intervals at 10 mg/kg, iv after 1.5 hrs relative to baseline; assay type: toxicity, organism-based, Canis lupus familiaris; design: dose 10 mg/kg, route intravenous; details: in vivo; how it was run: as §1
[14] = Volume of distribution at steady state in Beagle dog at 3 mg/kg, po and 1 mg/kg, iv; assay type: ADME, organism-based, Canis lupus familiaris; details: in vivo, read-out: Vdss
[15] = AUC in cynomolgus monkey at 3 mg/kg, po; assay type: ADME, organism-based, Macaca fascicularis; design: dose 3 mg/kg, route oral; details: plasma
Rattus norvegicus [16] = test: Antihypertensive activity in double transgenic rat model assessed as reduction of blood pressure at 10 mg/kg, po; assay type: functional
Cytochrome P450 3A4 [17] = biological target: T3, Cytochrome P450 3A4 (Homo sapiens, UniProt P08684); test: Time dependent inhibition of CYP3A4 assessed as conversion of testosterone to 6-beta-hydroxytestosterone; assay type: ADME
How it was run: (§3)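 Time-dependent CYP3A4 inhibition (testosterone to 6-β-hydroxytestosterone).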

[18] = Oral bioavailability in cynomolgus monkey at 3 mg/kg; assay type: ADME, organism-based, Macaca fascicularis; details: in vivo
[19] = Volume of distribution at steady state in Sprague-Dawley rat at 20 mg/kg, po and 5 mg/kg, iv; details: in vivo, read-out: Vdss
Cytochrome P450 3A4 [20] = biological target: T3, Cytochrome P450 3A4; test: Time dependent inhibition of CYP3A4 assessed as conversion of testosterone to 6-beta-hydroxytestosterone preincubated for 30 mins; assay type: ADME; how it was run: as §3
[21] = Oral bioavailability in Beagle dog at 3 mg/kg; assay type: ADME, organism-based, Canis lupus familiaris; details: in vivo
[22] = Clearance in Beagle dog at 3 mg/kg, po and 1 mg/kg, iv; assay type: ADME, organism-based, Canis lupus familiaris; details: in vivo
[23] = AUC in Sprague-Dawley rat at 20 mg/kg, po; assay type: ADME, organism-based; design: dose 20 mg/kg, route oral; details: plasma
[24] = Volume of distribution at steady state in cynomolgus monkey at 3 mg/kg, po and 1 mg/kg, iv; assay type: ADME, organism-based, Macaca fascicularis; details: in vivo, read-out: Vdss
[25] = Half life in Sprague-Dawley rat at 20 mg/kg, po and 5 mg/kg, iv; details: in vivo
Rattus norvegicus [26] = test: Antihypertensive activity in double transgenic rat model assessed as duration in reduction of blood pressure at 10 mg/kg, po; assay type: functional
[27] = Half life in cynomolgus monkey at 3 mg/kg, po and 1 mg/kg, iv; assay type: ADME, organism-based, Macaca fascicularis; details: in vivo
Cytochrome P450 3A4 [28] = biological target: T3, Cytochrome P450 3A4; test: Reversible inhibition of CYP3A4 assessed as conversion of testosterone to 6-beta-hydroxytestosterone; assay type: ADME
Liver microsomes [29] = test: Covalent binding in human liver microsomes assessed per mg of protein at 10 uM after 60 mins in absence of NADPH; assay type: ADME, Microsome; details: 1 h
How it was run: (§4)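 Test compound at 10 μM was incubated for 60 min (n = 3) with human liver microsomes at 1 mg protein/mL, with or without 1 mM NADPH. Covalent binding reported as pmole eq/mg at 1 h.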

[30] = AUC in Beagle dog at 3 mg/kg, po; assay type: ADME, organism-based, Canis lupus familiaris; design: dose 3 mg/kg, route oral; details: plasma
[31] = Clearance in cynomolgus monkey at 3 mg/kg, po and 1 mg/kg, iv; assay type: ADME, organism-based, Macaca fascicularis; details: in vivo
Liver microsomes [32] = test: Covalent binding in human liver microsomes assessed per mg of protein at 10 uM after 60 mins in presence of NADPH; assay type: ADME, Microsome; details: 1 h; how it was run: as §4
[33] = Half life in Beagle dog at 3 mg/kg, po and 1 mg/kg, iv; assay type: ADME, organism-based, Canis lupus familiaris; details: in vivo
[34] = Clearance in Sprague-Dawley rat at 20 mg/kg, po and 5 mg/kg, iv; details: in vivo
[35] = Oral bioavailability in Sprague-Dawley rat at 30 mg/kg; assay type: ADME, organism-based; details: in vivo
[36] = biological target: Sodium channel protein type 5 subunit alpha (Homo sapiens, UniProt Q14524); test: Inhibition of human Nav1.5
[37] = biological target: Voltage-dependent L-type calcium channel subunit alpha-1C (Homo sapiens, UniProt Q13936); test: Inhibition of human Cav1.2
[38] = Solubility of the compound in water; assay type: physicochemical; details: buffer

T1 sequence (P08684 whole entry): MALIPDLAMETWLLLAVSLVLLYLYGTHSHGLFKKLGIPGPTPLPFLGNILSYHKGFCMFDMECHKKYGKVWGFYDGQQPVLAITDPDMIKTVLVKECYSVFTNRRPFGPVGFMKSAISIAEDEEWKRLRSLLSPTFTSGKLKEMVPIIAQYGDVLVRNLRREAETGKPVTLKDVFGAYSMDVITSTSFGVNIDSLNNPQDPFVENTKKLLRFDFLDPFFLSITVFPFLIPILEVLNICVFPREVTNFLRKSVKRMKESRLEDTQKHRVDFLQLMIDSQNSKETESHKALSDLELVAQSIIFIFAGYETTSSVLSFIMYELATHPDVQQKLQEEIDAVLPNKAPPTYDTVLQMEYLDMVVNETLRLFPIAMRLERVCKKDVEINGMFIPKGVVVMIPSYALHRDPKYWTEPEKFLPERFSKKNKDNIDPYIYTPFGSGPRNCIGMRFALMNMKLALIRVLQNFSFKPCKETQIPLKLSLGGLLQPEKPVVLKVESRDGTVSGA
T3 sequence (P08684 whole entry): as above
Sequence of Voltage-gated inwardly rectifying potassium channel KCNH2 (Q12809 whole entry): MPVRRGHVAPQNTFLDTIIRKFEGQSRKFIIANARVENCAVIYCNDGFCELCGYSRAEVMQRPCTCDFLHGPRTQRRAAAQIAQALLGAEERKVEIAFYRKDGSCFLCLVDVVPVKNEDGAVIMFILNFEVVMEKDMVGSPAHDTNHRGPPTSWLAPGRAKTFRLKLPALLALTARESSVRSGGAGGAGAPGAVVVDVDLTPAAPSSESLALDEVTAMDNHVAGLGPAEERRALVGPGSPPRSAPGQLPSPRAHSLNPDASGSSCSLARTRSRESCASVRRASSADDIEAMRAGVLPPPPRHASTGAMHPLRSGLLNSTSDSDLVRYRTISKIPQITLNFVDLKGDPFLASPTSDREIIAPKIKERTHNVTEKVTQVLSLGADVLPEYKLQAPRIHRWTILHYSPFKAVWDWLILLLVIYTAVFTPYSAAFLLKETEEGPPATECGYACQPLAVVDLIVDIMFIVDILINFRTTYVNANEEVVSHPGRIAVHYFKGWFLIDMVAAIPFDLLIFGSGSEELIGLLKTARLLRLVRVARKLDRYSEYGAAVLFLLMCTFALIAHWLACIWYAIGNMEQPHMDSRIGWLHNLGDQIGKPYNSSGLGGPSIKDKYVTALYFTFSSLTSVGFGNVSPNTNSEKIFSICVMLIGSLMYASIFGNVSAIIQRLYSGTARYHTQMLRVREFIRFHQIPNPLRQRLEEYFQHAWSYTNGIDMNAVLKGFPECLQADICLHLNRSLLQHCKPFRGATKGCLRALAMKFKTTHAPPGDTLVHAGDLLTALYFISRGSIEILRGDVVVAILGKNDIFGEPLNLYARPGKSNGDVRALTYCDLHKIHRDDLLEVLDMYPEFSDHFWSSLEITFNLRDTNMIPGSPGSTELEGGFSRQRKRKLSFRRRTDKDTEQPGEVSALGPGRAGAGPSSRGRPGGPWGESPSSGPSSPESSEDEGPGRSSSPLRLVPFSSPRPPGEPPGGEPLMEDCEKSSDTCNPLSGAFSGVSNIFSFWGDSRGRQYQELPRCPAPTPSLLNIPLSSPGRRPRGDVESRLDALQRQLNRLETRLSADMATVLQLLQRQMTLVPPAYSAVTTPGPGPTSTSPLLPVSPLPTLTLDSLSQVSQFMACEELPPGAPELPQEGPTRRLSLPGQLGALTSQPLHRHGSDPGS
Sequence of Voltage-dependent L-type calcium channel subunit alpha-1C (Q13936 whole entry): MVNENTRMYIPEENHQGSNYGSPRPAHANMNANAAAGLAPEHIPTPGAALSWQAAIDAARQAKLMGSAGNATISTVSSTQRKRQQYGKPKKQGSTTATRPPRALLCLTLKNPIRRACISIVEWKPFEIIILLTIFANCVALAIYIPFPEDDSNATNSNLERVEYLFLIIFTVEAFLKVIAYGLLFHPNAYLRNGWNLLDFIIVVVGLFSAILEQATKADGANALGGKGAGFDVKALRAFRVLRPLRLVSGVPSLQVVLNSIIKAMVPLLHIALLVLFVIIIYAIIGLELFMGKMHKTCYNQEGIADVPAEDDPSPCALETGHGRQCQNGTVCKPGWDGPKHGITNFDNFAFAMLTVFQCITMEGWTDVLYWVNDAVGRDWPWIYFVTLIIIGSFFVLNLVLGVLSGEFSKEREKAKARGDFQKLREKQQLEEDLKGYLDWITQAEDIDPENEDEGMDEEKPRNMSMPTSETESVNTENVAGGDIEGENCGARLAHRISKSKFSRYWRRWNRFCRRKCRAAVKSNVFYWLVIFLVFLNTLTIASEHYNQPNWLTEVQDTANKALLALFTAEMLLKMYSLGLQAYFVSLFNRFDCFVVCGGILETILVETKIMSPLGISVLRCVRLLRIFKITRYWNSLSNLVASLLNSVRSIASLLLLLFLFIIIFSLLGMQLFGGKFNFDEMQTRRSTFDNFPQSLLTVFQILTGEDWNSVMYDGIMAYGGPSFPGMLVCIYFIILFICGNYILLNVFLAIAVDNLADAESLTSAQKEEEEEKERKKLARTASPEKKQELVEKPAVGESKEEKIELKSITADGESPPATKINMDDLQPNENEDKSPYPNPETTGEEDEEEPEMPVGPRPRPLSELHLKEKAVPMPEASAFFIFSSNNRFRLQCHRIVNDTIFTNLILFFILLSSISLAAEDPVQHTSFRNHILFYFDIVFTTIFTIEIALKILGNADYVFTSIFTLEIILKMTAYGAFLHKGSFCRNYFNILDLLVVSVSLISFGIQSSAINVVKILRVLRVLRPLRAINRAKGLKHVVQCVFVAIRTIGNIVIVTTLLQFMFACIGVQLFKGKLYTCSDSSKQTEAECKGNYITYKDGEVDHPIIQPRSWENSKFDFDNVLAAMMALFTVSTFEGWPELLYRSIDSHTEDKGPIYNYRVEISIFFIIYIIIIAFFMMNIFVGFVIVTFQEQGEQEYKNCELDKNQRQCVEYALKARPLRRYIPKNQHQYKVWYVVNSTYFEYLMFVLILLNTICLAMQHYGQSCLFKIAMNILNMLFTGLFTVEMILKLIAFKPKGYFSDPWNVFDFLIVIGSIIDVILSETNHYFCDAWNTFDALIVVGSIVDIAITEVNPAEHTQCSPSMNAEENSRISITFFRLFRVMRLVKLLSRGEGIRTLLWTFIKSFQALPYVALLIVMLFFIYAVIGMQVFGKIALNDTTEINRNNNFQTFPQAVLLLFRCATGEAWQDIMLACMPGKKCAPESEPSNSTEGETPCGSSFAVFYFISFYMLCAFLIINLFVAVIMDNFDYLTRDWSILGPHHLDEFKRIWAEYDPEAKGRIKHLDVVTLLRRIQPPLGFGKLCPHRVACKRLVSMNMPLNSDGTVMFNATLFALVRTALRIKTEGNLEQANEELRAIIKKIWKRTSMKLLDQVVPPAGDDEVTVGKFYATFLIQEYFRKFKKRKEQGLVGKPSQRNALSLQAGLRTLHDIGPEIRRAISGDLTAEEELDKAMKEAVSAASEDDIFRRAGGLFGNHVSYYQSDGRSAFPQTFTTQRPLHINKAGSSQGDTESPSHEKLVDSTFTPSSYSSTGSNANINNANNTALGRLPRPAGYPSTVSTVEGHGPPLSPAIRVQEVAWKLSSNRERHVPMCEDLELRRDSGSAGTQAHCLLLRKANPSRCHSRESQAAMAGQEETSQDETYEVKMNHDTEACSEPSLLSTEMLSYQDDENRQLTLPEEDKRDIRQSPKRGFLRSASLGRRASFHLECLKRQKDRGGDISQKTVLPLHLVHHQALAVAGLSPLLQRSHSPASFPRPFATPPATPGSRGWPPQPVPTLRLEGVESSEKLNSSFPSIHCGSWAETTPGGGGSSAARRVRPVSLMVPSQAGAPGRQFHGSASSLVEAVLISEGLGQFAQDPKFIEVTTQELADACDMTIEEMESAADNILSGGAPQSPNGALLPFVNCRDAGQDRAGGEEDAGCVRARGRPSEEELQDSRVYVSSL

inhibition at 10 µM (CYP3A4 [1]): 16%
concentration at 0.5 h [3]: 7.4 µM
concentration at 1.5 h [4]: 15 µM
IC50 (Renin [6]): 0.3 nM
activity % at 10 µM (CYP3A4 [7]): 53%
IC50 (Renin [9]): 1.3 nM
bioavailability [12]: 24%
SMILES: COCCCc1cc(Cl)c(Cl)c(CN(C(=O)[C@H]2CNCC[C@@H]2c2ccn(C)c(=O)c2)C2CC2)c1
Activity (Canis familiaris [2]): 10%
Activity (Rattus norvegicus [5]): 54%
Activity (Rattus norvegicus [8]): 35%
Ki [10]: 4800 nM
Activity (Canis familiaris [11]): 50%
Activity (Canis familiaris [13]): 33%

Vd [14]: 4.5 L/kg
AUC [15]: 0.9 µM·h
IC50 (Cytochrome P450 3A4 [17]): 20000 nM
bioavailability [18]: 14%
Vd [19]: 17 L/kg
IC50 (Cytochrome P450 3A4 [20]): 16000 nM
inhibition at 10 µM (CYP3A4 [1]): 0%
concentration at 0.5 h [3]: 7.9 µM
bioavailability [21]: 36%
clearance [22]: 16 mL/min/kg
concentration at 1.5 h [4]: 9.3 µM
IC50 (Renin [6]): 1 nM
AUC [23]: 4.2 µM·h
Vd [24]: 4.8 L/kg
activity % at 10 µM (CYP3A4 [7]): 22%
half-life [25]: 5.2 h
half-life [27]: 7.8 h
IC50 (Cytochrome P450 3A4 [28]): 6500 nM
IC50 (Renin [9]): 2.4 nM
Activity (Liver microsomes [29]): 8.3 pmolequiv
AUC [30]: 2.1 µM·h
bioavailability [12]: 30%
clearance [31]: 14 mL/min/kg
Activity (Liver microsomes [32]): 34.5 pmolequiv
half-life [33]: 13.7 h
clearance [34]: 67 mL/min/kg
SMILES: COCCCc1cc(CN(C(=O)[C@H]2CNCC[C@@H]2c2ccn(C)c(=O)c2)C2CC2)cc(Br)c1C
Activity (Rattus norvegicus [16]): 35 mmHg
Activity (Canis familiaris [2]): 0%
Activity (Rattus norvegicus [5]): 14%
Activity (Rattus norvegicus [8]): 16%
Time (Rattus norvegicus [26]): 24 h
Ki [10]: 18000 nM
Activity (Canis familiaris [11]): 5%
Activity (Canis familiaris [13]): 4%

bioavailability [35]: 8%
inhibition at 10 µM (CYP3A4 [1]): 45%
concentration at 0.5 h [3]: 12.7 µM
concentration at 1.5 h [4]: 25 µM
IC50 (Renin [6]): 2.3 nM
IC50 (Renin [9]): 5.2 nM
SMILES: COCCCn1cc(CN(C(=O)[C@H]2CNCC[C@@H]2c2ccn(C)c(=O)c2)C2CC2)c2ccccc21
Activity (Canis familiaris [2]): 6%
Activity (Rattus norvegicus [5]): 30%
Activity (Rattus norvegicus [8]): 23%
IC50 [36]: > 30000 nM
Activity (Canis familiaris [11]): 14%
Activity (Canis familiaris [13]): 12%
IC50 [37]: > 30000 nM

solubility [38]: soluble
SMILES: COCCCc1cc(CN(C(=O)[C@H]2CNCC[C@@H]2c2ccn(C)c(=O)c2)C2CC2)cc(Br)c1C.Cl
